The record followed here is ChEMBL document CHEMBL1143779, “Antiviral 2,5-disubstituted imidazo[4,5-c]pyridines: from anti-pestivirus to anti-hepatitis C virus activity” (Bioorg Med Chem Lett, 2007).

pEC50: −log10 of the molar value. Active and inactive are the calls of the source. The calls are words filed in the database; no cut-off is given here.

In series [1] the test system is Bovine viral diarrhea virus 1. Description: Antiviral activity against BVDV in MDBK cells assessed as reduction of virus-induced cytopathic effect. Type of series: functional, organism-based. The settings on record: Bovine viral diarrhea virus isolates and strains.
A short description of series [2]: Cytotoxicity against MDBK cells. The series is classed as cell-based, Bos taurus. The settings on record: cattle. The gist of the method: (§1)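 MDBK or Huh 5-2 cells seeded at 5 · 10³ cells/well in MEM-FCS; serial compound dilutions added 24 h later. Read-out OD490 nm, expressed as OD treated/OD untreated control.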
A short description of series [3]: Selectivity index, ratio of CC50 for MDBK cells to EC50 for BVDV. The series is classed as functional.
Series [4] relates to Hepatitis C virus. Description: Antiviral activity against HCV in Huh 5-2 cells assessed as […]. Type of series: functional, organism-based, Hepacivirus hominis. An outline of the steps: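 Huh 5-2 cells were seeded at 5×10³/well in complete DMEM with G418. After 24 h at 37 °C (5% CO₂), the medium was replaced with threefold serial compound dilutions in DMEM without G418 and incubated for 4 days. Values are means of 4–6 independent experiments.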
On the technique in general: Damage to the host cells serves as the signal in cytopathic effect assays.

Series [5] can be described thus: Cytotoxicity against Huh 5-2 cells. Particulars: human. Type of series: cell-based. The gist of the method:
as §1

Series [6] is described as follows: Selectivity index, ratio of CC50 for Huh 5-2 cells to EC50 for HCV. Type of series: functional.

Turning to `Brc1ccc(Cn2ccc3nc(-c4ccccn4)nc-3c2)cc1`, the pEC50 (in general, the negative decadic logarithm of the EC50, by convention in mol/L) is 7.00 in series [1] and 6.46 in series [4]. Moreover, the CC50 (in general, the concentration that lowers cell viability or growth by half) in series [2] came to 10 µM; in series [5], 5.2 µM. Moreover, the “Ratio CC50/EC50” value is listed as 96 in series [3] and 15 in series [6].
Take `Fc1ccccc1-c1nc2ccn(Cc3ccc(Cl)cc3)cc-2n1`: the figures for the pEC50 in series [1] and in series [4] were 6.96 and 4.36, respectively. Also, the cytotoxic concentration (CC50) was more than 33 µM in series [2] and 68 µM in series [5]. Also, the “Ratio CC50/EC50” value in series [3] is given as more than 300; in series [6], 1.5.
On to `Fc1ccccc1-c1nc2ccn(Cc3ccc(I)cc3)cc-2n1`, for which the negative logarithm of the EC50 (pEC50) is 7.15 in series [1] and 6.10 in series [4]. For the same compound, the CC50 was more than 33 µM in series [2] and 58 µM in series [5]. Also, the “Ratio CC50/EC50” value in series [3] is listed as more than 478; in series [6], 74.
As to `Clc1cccc(-c2nc3ccn(Cc4ccc(Br)cc4)cc-3n2)c1`, the pEC50 was 6.82 in series [1] and 4.08 in series [4]. In addition, the results for the CC50 in series [2] and in series [5] were more than 33 µM and more than 125 µM, respectively. For the same compound, the “Ratio CC50/EC50” value in series [3] is listed as more than 220; in series [6], more than 2.
For the compound `Brc1ccc(Cn2ccc3nc(-c4cccc(I)c4)nc-3c2)cc1`, the values for the pEC50 in series [1] and in series [4] were 7.15 and 5.24, respectively. Further, the CC50 is more than 33 µM in series [2] and 12 µM in series [5]. Besides, the “Ratio CC50/EC50” value in series [3] is more than 83; in series [6], 2.
As for `Clc1ccc(-c2nc3ccn(Cc4ccc(Br)cc4)cc-3n2)cc1`, the pEC50 in series [1] was 6.15; in series [4] it was 4.89. Moreover, the CC50 in series [2] was more than 33 µM; in series [5], 17 µM. Moreover, in series [3], the “Ratio CC50/EC50” value was more than 47. Further, the result in series [6] was inactive.
Turning to `CN(C)c1cccc(-c2nc3ccn(Cc4ccc(Br)cc4)cc-3n2)c1`, the results for the pEC50 in series [1] and in series [4] were 6.85 and less than 4.10, respectively. Also, the results for the CC50 in series [2] and in series [5] were 24 µM and 79 µM, respectively. The “Ratio CC50/EC50” value in series [3] is given as 171. Moreover, the result in series [6] was inactive.
On to `Fc1ccc(-c2nc3ccn(Cc4ccc(Br)cc4)cc-3n2)cc1`, for which the pEC50 in series [1] was 6.77; in series [4], 4.51. Further, the CC50 in series [2] is more than 33 µM; in series [5], 37 µM. Also, the “Ratio CC50/EC50” value in series [3] is listed as more than 194. The result in series [6] was inactive.
As for `Cc1ccc(-c2nc3ccn(Cc4ccc(Br)cc4)cc-3n2)cc1`, the pEC50 was 6.40 in series [1] and 5.09 in series [4]. Further, the figures for the CC50 in series [2] and in series [5] were 21 µM and 13 µM, respectively. Further, the “Ratio CC50/EC50” value is 53 in series [3] and 2 in series [6].
With `Cc1cccc(-c2nc3ccn(Cc4ccc(Br)cc4)cc-3n2)c1`, the pEC50 in series [1] was 7.22; in series [4] it was less than 4.96. Also, the values for the CC50 in series [2] and in series [5] were 23 µM and 11 µM, respectively. The “Ratio CC50/EC50” value in series [3] worked out at 372. The outcome in series [6] was inactive.
For `Brc1ccc(Cn2ccc3nc(-c4ccncc4)nc-3c2)cc1`, the pEC50 was 6.33 in series [1] and 4.85 in series [4]. Moreover, the CC50 in series [2] is more than 33 µM; in series [5] it was 38 µM. In addition, the “Ratio CC50/EC50” value in series [3] is on record as more than 70; in series [6], 3.
Turning to `COc1cccc(-c2nc3ccn(Cc4ccc(Br)cc4)cc-3n2)c1`, the values for the pEC50 in series [1] and in series [4] were 7.30 and 4.74, respectively. In addition, the figures for the CC50 in series [2] and in series [5] were more than 33 µM and 28 µM, respectively. For the same compound, the “Ratio CC50/EC50” value was more than 660 in series [3] and 2 in series [6].
Turning to `Brc1ccc(Cn2ccc3nc(-c4cccs4)nc-3c2)cc1`, the pEC50 was 7.40 in series [1] and less than 4.46 in series [4]. Also, the CC50 in series [2] was more than 33 µM; in series [5] it was 35 µM. In addition, the “Ratio CC50/EC50” value in series [3] was more than 825. Further, the outcome in series [6] was inactive.
As for `Brc1ccc(Cn2ccc3nc(-c4ccc5ccccc5c4)nc-3c2)cc1`, the negative-log EC50 (pEC50) in series [1] was 7.52; in series [4], 5.24. Moreover, the values for the CC50 in series [2] and in series [5] were 7 µM and 9.7 µM, respectively. For the same compound, the “Ratio CC50/EC50” value in series [3] is on record as 259; in series [6], 2.
Consider `Brc1ccc(Cn2ccc3nc(-c4ccc(Br)s4)nc-3c2)cc1`, for which the figures for the pEC50 in series [1] and in series [4] were 6.22 and less than 4.74, respectively. In addition, the values for the CC50 in series [2] and in series [5] were more than 33 µM and 18 µM, respectively. Further, the “Ratio CC50/EC50” value in series [3] was more than 55. Also, the result in series [6] was inactive.
On to `Brc1ccc(Cn2ccc3nc(-c4ccccc4)nc-3c2)cc1`, for which, in series [4], the pEC50 was less than 4.42. Moreover, the CC50 in series [5] is 38 µM. Moreover, the result in series [6] was inactive.
`Brc1ccc(Cn2ccc3nc(COc4ccccc4)nc-3c2)cc1`: the pEC50 in series [1] was less than 5.10; in series [4] it was 4.60. In addition, the CC50 in series [2] is more than 33 µM; in series [5] it was 35 µM. Further, in series [6], the “Ratio CC50/EC50” value turned out to be 1.5.
Consider `Brc1ccc(Cn2ccc3nc(-c4cccc5ccccc45)nc-3c2)cc1`, for which the results for the pEC50 in series [1] and in series [4] were 6.52 and 5.01, respectively. Also, the CC50 in series [2] is 23 µM; in series [5], 12 µM. For the same compound, the “Ratio CC50/EC50” value in series [3] amounted to 77. Moreover, the result in series [6] was inactive.
As for `Clc1ccccc1-c1nc2ccn(Cc3ccc(Br)cc3)cc-2n1`, the pEC50 in series [1] is 6.48; in series [4], 4.60. In addition, the figures for the 50% cytotoxic concentration (CC50) in series [2] and in series [5] were more than 33 µM and 43 µM, respectively. The “Ratio CC50/EC50” value in series [3] is given as more than 100; in series [6] it was 2.
Turning to `FC(F)(F)c1cccc(-c2nc3ccn(Cc4ccc(Br)cc4)cc-3n2)c1`, the pEC50 in series [1] was 6.30; in series [4], 4.64. Further, the CC50 was more than 33 µM in series [2] and more than 116 µM in series [5]. Further, the results for the “Ratio CC50/EC50” value in series [3] and in series [6] were more than 72 and more than 5, respectively.
For the compound `CCc1nc2ccn(Cc3ccc(Br)cc3)cc-2n1`, the pEC50 was 6.42 in series [1] and less than 4.04 in series [4]. Also, the half-maximal cytotoxic concentration (CC50) is more than 33 µM in series [2] and 92 µM in series [5]. Further, the “Ratio CC50/EC50” value in series [3] is listed as more than 87. The outcome in series [6] was inactive.
Take `Brc1ccc(Cn2ccc3nc(-c4ccccc4Br)nc-3c2)cc1`: the pEC50 in series [1] is 6.30; in series [4], 4.68. Moreover, the CC50 in series [2] is more than 33 µM; in series [5], 36 µM. The “Ratio CC50/EC50” value in series [3] is reported as more than 66; in series [6], 2.
As for `Fc1cccc(-c2nc3ccn(Cc4ccc(Br)cc4)cc-3n2)c1`, the negative-log EC50 (pEC50) was 7.40 in series [1] and less than 4.36 in series [4]. The CC50 was more than 33 µM in series [2] and 44 µM in series [5]. The “Ratio CC50/EC50” value in series [3] was more than 825. In series [6], the outcome was inactive.
In the case of `Brc1ccc(Cn2ccc3nc(-c4cccnc4)nc-3c2)cc1`, the pEC50 in series [1] is 6.80; in series [4], 3.96. Besides, the CC50 was more than 33 µM in series [2] and 126 µM in series [5]. The “Ratio CC50/EC50” value in series [3] was more than 206. Further, in series [6], the result was inactive.
For `Brc1ccc(Cn2ccc3nc(-c4cccc(Br)c4)nc-3c2)cc1`, the figures for the pEC50 in series [1] and in series [4] were 6.96 and less than 3.95, respectively. For the same compound, the CC50 is more than 33 µM in series [2] and more than 113 µM in series [5]. The “Ratio CC50/EC50” value in series [3] was more than 300. In series [6], the outcome was inactive.
